Measured values collected from several papers.
Protocols differ between the studies behind these lines.
MMP13: Collagenase 3 (MMP13, Homo sapiens, UniProt P45452)
PGR: Progesterone receptor (PGR, Homo sapiens, UniProt P06401)

SMILES | target | test | setting | inhibition
CN(C)C(=O)COC(=O)Cc1ccc(OC(=O)c2ccc(NC(=N)N)cc2)cc1 | MMP13 | enzyme activity, inhibitor | 10 µM | 24%
c1ccc(C(NCCNC(c2ccccc2)c2ccccc2)c2ccccc2)cc1 | Beta-3 adrenergic receptor (ADRB3, Homo sapiens, UniProt P13945) | cell-free assay | 10 µM | 59%
C#Cc1n[nH]c2c(-c3cn(C(C)c4ccccn4)c(=O)[nH]c3=O)cc(F)cc12 (stereo not shown) | Dual specificity protein kinase CLK2 (CLK2, Homo sapiens, UniProt P49760) | enzyme activity, inhibitor | 1 µM | 1.9%
O=C(Nc1cccnn1)N1CCN([C@@H]2CCOc3cc(C(F)(F)F)ccc32)CC1 | Prostaglandin E2 receptor EP2 subtype (PTGER2, Homo sapiens, UniProt P43116) | cell-free assay | 20 µM | -13%
CN(CCN1CCC(OC(=O)Nc2ccccc2-c2ccccc2)CC1)C(=O)c1ccc(CN2CCC(C(N)=O)CC2)cc1 | PGR | ligand displacement, radioligand | 1 µM | 0%
N=C(N)c1ccc2cc(OC(=O)c3ccc(N=C(N)N)cc3)ccc2c1 | MMP13 | enzyme activity, inhibitor | 10 µM | 75%
Cn1cc(-c2cc(F)cc(N3CCn4c(cc5c4CCCC5)C3=O)c2CO)cc(Nc2ccc(N3CCN(C4COC4)CC3)cn2)c1=O | Tyrosine-protein kinase Tec (TEC, Homo sapiens, UniProt P42680) | enzyme activity, inhibitor | 0.1 µM | -3%
CC(C)C[C@H](NC(=O)[C@H](Cc1ccccc1)NC(=O)c1cnccn1)B(O)O | Chymase (CMA1, Homo sapiens, UniProt P23946) | enzyme activity, inhibitor | 33 µM | 84.2%
C#Cc1n[nH]c2c(-c3cn([C@@H](C)c4ccccc4)c(=O)[nH]c3=O)cc(F)cc12 | Tyrosine-protein kinase JAK1 (JAK1, Homo sapiens, UniProt P23458) | enzyme activity, inhibitor | 0.1 µM | -1.2%
COc1ccc2[nH]c(C(O)c3ccc(Cl)cc3)c(CCNC(C)=O)c2c1 (stereo not shown) | Calmodulin-1 (CALM1, Homo sapiens, UniProt P0DP23) | enzyme activity, inhibitor | 50 µM | 40 to 50%
COc1cc(Nc2ncc(F)c(Nc3ccc4c(n3)NC(=O)C(C)(C)O4)n2)cc(OC)c1OC | Casein kinase I isoform alpha-like (CSNK1A1L, Homo sapiens, UniProt Q8N752) | binding, competition with immobilised ligand | 10 µM | 0%
C[C@H](C(=O)N[C@H]1COc2ccccc2[C@@H]1S(C)(=O)=O)c1ccc(F)cc1 | Adenosine receptor A2b (ADORA2B, Homo sapiens, UniProt P29275) | cell-free assay | 10 µM | 9%
COc1ccc(S(=O)(=O)N2CCCCC2)cc1C | PGR | ligand displacement, radioligand | 10 µM | < 30%
